Calls of active or inactive are those of the source. No cut-off for these calls is given here.
Experiments:
D(1B) dopamine receptor = D(1B) dopamine receptor (Homo sapiens, UniProt P21918); experiment: Displacement of […] from human D5 receptor expressed in HEK293T cell membranes; design: species or system HEK-293T
D(2) dopamine receptor [1] = target: T1, D(2) dopamine receptor (Homo sapiens, UniProt P14416); experiment: Displacement of [3H]spiperone from human D2-long receptor expressed in CHO cell membranes
T1 sequence (P14416 whole entry): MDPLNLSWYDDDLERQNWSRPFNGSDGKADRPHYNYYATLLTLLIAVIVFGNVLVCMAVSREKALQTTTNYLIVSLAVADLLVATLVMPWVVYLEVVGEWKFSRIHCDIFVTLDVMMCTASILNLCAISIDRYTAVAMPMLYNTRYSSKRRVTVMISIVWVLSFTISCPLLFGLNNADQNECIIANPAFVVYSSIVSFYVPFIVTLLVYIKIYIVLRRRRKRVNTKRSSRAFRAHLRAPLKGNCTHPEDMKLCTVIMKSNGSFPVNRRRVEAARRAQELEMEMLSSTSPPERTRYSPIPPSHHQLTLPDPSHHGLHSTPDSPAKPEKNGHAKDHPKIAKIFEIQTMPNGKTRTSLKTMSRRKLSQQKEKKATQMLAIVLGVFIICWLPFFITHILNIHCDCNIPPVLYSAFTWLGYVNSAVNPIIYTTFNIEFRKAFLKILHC

D(3) dopamine receptor = D(3) dopamine receptor (Homo sapiens, UniProt P35462); experiment: Displacement of [3H]spiperone from human D3 receptor expressed in CHO cell membranes
Sequence of D(3) dopamine receptor (P35462 whole entry): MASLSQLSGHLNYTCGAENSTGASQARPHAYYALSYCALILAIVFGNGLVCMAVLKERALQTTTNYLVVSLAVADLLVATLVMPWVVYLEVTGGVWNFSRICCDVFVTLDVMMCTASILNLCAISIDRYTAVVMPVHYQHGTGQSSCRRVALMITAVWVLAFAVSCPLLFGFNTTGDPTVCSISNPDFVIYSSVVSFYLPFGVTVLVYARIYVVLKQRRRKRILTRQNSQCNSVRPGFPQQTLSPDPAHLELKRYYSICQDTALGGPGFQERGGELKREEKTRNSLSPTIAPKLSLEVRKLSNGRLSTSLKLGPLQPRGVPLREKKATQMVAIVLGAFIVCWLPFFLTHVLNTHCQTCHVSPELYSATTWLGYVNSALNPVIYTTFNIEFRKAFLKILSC

Homo sapiens [2] = species: Homo sapiens; experiment: Selectivity ratio of Ki for human D1 receptor expressed in HEK293T cell membranes to Ki for human D3 receptor expressed in CHO cell membranes; format: cell-based
D(1A) dopamine receptor = D(1A) dopamine receptor (Homo sapiens, UniProt P21728); experiment: Displacement of […] from human D1 receptor expressed in HEK293T cell membranes; design: species or system HEK-293T
Sequence of D(1A) dopamine receptor (P21728 whole entry): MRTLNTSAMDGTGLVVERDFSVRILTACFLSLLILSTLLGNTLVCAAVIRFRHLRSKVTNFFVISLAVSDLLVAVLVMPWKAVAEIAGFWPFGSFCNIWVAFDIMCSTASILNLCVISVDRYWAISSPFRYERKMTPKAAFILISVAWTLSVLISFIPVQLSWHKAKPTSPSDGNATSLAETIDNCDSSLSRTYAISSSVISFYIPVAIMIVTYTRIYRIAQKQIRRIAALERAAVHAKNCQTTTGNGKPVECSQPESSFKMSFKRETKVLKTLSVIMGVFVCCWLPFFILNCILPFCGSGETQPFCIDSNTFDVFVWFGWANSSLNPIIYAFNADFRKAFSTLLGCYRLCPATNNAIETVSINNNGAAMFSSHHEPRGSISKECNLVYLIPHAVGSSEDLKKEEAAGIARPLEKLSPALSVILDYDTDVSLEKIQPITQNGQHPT

D(2) dopamine receptor [3] = target: T1, D(2) dopamine receptor; experiment: Displacement of [3H]spiperone from human D2-short receptor expressed in CHO cell membranes
[4] = Selectivity ratio of Ki for porcine cerebral cortex 5-HT1A receptor to Ki for human D3 receptor expressed in CHO cell membranes; format: cell-based
Homo sapiens [5] = species: Homo sapiens; experiment: Selectivity ratio of Ki for human D2-short receptor expressed in CHO cell membranes to Ki for human D3 receptor expressed in CHO cell membranes; format: cell-based
Homo sapiens [6] = species: Homo sapiens; experiment: Selectivity ratio of Ki for human 5-HT2A receptor expressed in HEK293T cell membranes to Ki for human D3 receptor expressed in CHO cell membranes; format: cell-based
Homo sapiens [7] = species: Homo sapiens; experiment: Selectivity ratio of Ki for human D2-long receptor expressed in CHO cell membranes to Ki for human D3 receptor expressed in CHO cell membranes; format: cell-based
Homo sapiens [8] = species: Homo sapiens; experiment: Selectivity ratio of Ki for human D5 receptor expressed in HEK293T cell membranes to Ki for human D3 receptor expressed in CHO cell membranes; format: cell-based
D(4) dopamine receptor = target: T2, D(4) dopamine receptor (Homo sapiens, UniProt P21917); experiment: Displacement of [3H]spiperone from human D4 receptor expressed in CHO cell membranes
T2 sequence (P21917 whole entry): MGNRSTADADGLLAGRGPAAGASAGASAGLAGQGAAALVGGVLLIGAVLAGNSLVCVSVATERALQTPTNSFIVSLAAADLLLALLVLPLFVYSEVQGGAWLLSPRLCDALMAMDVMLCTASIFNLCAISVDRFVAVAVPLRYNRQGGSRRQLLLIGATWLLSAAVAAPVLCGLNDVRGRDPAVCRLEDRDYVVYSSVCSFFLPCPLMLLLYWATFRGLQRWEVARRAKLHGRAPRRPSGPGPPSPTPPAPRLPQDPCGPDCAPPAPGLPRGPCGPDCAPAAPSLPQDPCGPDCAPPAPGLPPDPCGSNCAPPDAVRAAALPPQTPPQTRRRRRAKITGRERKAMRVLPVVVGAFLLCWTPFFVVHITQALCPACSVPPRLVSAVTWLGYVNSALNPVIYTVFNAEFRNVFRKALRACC

Homo sapiens [9] = species: Homo sapiens; experiment: Selectivity ratio of Ki for human D4 receptor expressed in CHO cell membranes to Ki for human D3 receptor expressed in CHO cell membranes; format: cell-based
[10] = Displacement of […] from porcine cerebral cortex 5-HT1A receptor; design: species or system Sus scrofa
[11] = target: 5-hydroxytryptamine receptor 2A (Homo sapiens, UniProt P28223); experiment: Displacement of [3H]ketanserin from human 5-HT2A receptor expressed in HEK293T cell membranes; design: species or system HEK-293T
Sequence of 5-hydroxytryptamine receptor 2A (P28223 whole entry): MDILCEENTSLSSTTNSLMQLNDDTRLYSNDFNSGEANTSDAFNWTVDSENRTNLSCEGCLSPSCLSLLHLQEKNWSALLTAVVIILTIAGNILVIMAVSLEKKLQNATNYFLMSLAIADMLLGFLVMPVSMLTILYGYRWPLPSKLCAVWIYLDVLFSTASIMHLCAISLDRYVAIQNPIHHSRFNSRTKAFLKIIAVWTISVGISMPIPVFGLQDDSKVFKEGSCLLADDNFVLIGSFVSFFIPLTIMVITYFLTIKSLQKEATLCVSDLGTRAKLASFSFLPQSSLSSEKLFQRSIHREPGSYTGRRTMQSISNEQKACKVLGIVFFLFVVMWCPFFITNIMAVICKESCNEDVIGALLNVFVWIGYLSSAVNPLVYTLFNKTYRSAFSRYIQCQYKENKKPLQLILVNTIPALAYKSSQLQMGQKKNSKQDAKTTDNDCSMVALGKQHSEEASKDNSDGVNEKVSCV

Rhesus monkey [12] = experiment: Reduction in cocaine-maintained responding in monkey at 0.18 to 0.32 mg/kg, im administered as single dose 15 mins prior to self administration of 0.1 mg/kg, iv per injection of cocaine for 100 mins relative to control; format: functional, Macaca mulatta; design: scale not given: the % may be the effect or the level left
In short: (§1)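 Male rhesus monkeys trained to respond for cocaine and food under daily 2 h FR30 sessions. Sessions ran in order: food 1, a 100-min i.v. cocaine (or saline) component, then food 2. Saline pretreatment served as baseline. Values are mean ± S.E.M. of four experiments, with significance by two-tailed t-test (p < 0.05).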

Rhesus monkey [13] = experiment: Reduction in cocaine-maintained responding in monkey administered im 15 mins prior to self administration of 0.1 mg/kg, iv per injection of cocaine for 100 mins; format: functional, organism-based; settings: Macaca mulatta; in short: as §1
Rhesus monkey [14] = experiment: Reduction in cocaine-maintained responding in monkey at 0.18 to 0.32 mg/kg, im administered as single dose 15 mins prior to self administration of 0.01 to 0.03 mg/kg, iv per injection of cocaine for 100 mins relative to control; format: functional, Macaca mulatta; design: scale not given: the % may be the effect or the level left; in short: as §1
Rhesus monkey [15] = experiment: Reduction in food reinforcement-maintained behavior in monkey at 0.18 to 0.32 mg/kg, im administered as single dose 15 mins prior to food reinforcement during second component of session relative to control; format: functional, Macaca mulatta; design: scale not given: the % may be the effect or the level left; in short: as §1
Rhesus monkey [16] = experiment: Reduction in food reinforcement-maintained behavior in monkey at 0.18 to 0.32 mg/kg, im administered as single dose 15 mins prior to food reinforcement during first component of session relative to control; format: functional, Macaca mulatta; design: scale not given: the % may be the effect or the level left; settings: in the assay text read “0.32 mg/kg” for “0.18 to 0.32 mg/kg”; in short: as §1
Rhesus monkey [17] = experiment: Reduction in cocaine-maintained responding in monkey at 0.18 to 0.32 mg/kg, im administered as single dose 15 mins prior to self administration of 0.003 mg/kg, iv per injection of cocaine for 100 mins relative to control; format: functional, Macaca mulatta; design: scale not given: the % may be the effect or the level left; in short: as §1
[18] = target: D(3) dopamine receptor (Rattus norvegicus) (UniProt P19020); experiment: Displacement of BP897 from D3 receptor in rat brain islands of calleja at 5 MBq after 45 mins by phosphorus imaging based autoradiography; settings: 5 M, tested as the 18F-labelled form
Sequence of D(3) dopamine receptor (Rattus norvegicus) (P19020 whole entry): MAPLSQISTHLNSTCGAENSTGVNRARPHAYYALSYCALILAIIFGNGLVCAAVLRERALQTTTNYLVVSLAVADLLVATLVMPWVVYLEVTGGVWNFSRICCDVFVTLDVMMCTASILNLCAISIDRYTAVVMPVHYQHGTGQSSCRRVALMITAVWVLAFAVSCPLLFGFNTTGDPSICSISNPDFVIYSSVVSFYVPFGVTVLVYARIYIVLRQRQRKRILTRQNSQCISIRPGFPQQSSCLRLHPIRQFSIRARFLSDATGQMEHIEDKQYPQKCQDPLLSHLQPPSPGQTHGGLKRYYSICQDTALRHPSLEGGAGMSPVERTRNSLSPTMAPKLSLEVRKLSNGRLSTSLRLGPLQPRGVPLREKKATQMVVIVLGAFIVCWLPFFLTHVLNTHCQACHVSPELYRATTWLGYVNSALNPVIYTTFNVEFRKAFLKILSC

[19] = target: D(3) dopamine receptor (Rattus norvegicus) (UniProt P19020); experiment: Displacement of BP897 from D3 receptor in rat brain striatum at 5 MBq after 45 mins by phosphorus imaging based autoradiography; settings: 5 M, tested as the 18F-labelled form
[20] = target: D(3) dopamine receptor (Rattus norvegicus) (UniProt P19020); experiment: Displacement of BP897 from D3 receptor in rat brain lateral septum nuclei at 5 MBq after 45 mins by phosphorus imaging based autoradiography; settings: 5 M, tested as the 18F-labelled form
[21] = target: D(3) dopamine receptor (Rattus norvegicus) (UniProt P19020); experiment: Displacement of BP897 from D3 receptor in rat brain cortex at 5 MBq after 45 mins by phosphorus imaging based autoradiography; settings: 5 M, tested as the 18F-labelled form
[22] = Drug uptake in rat brain plexus tissue at 10 to 15 MBq, iv after 60 mins by phosphorus imaging based autoradiography; format: ADME, organism-based; settings: in vivo, 1 h
In short: (§2)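 Rats injected with the [¹⁸F]-labelled radioligand, alone or co-injected with BP897. Coronal brain sections taken at 60 min p.i. for ex-vivo autoradiography and overlaid with HE-stained sections. Uptake expressed as region of interest-to-background ratio, with control animals compared against BP897 co-injected animals.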

[23] = Drug uptake in rat brain calleja islands at 10 to 15 MBq, iv after 60 mins by phosphorus imaging based autoradiography; format: ADME, organism-based, Calleja island; settings: in vivo, 1 h; in short: as §2
Brain = experiment: Drug uptake in rat brain at 10 to 15 MBq, iv after 40 mins by PET imaging method; format: ADME, organism-based; settings: in vivo
[24] = Drug uptake in rat brain ventricles at 10 to 15 MBq, iv after 40 mins by PET imaging method; format: ADME, organism-based, Brain ventricle; settings: in vivo
[25] = Drug uptake in rat brain striatum at 10 to 15 MBq, iv after 60 mins by phosphorus imaging based autoradiography; format: ADME, organism-based; settings: in vivo, 1 h; in short: as §2
[26] = Drug uptake in rat brain ventricles at 10 to 15 MBq, iv after 60 mins by phosphorus imaging based autoradiography; format: ADME, organism-based, Brain ventricle; settings: in vivo, 1 h; in short: as §2
[27] = Drug uptake in rat pituitary gland at 10 to 15 MBq, iv after 40 mins pretreated with D3 ligand BP897 by PET imaging method; format: ADME, organism-based; settings: in vivo
In short: (§3)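 In vivo PET scan of rats given the [¹⁸F]-labelled radioligand. Whole pituitary gland uptake measured at 40 min p.i. as %ID/g, with or without BP897 pretreatment.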

[28] = Drug uptake in rat pituitary gland at 10 to 15 MBq, iv after 40 mins by PET imaging method; format: ADME, organism-based; settings: in vivo; in short: as §3
[29] = Drug uptake in rat brain ependyma cell layer at 10 to 15 MBq, iv after 60 mins by phosphorus imaging based autoradiography; format: ADME, organism-based; settings: in vivo, 1 h; in short: as §2
[30] = tested as the 18F-labelled form

Sequence of D(1B) dopamine receptor (P21918 whole entry): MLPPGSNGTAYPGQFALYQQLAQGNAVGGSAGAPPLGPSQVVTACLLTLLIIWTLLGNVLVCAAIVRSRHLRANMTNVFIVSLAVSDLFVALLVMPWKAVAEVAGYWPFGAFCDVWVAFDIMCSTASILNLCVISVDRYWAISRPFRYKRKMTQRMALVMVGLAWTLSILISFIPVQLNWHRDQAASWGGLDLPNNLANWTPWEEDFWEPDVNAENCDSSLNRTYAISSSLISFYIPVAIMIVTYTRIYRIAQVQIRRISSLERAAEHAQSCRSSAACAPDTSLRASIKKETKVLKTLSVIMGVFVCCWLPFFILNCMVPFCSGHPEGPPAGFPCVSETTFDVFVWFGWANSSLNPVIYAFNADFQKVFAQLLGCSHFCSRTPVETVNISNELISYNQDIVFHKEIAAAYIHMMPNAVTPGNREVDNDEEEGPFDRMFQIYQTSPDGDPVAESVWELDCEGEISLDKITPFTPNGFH

SMILES | Ki (D(1B) dopamine receptor) | Ki (D(2) dopamine receptor [1]) | Ki (D(3) dopamine receptor) | Ki (D(1A) dopamine receptor) | Ki (D(2) dopamine receptor [3]) | Ki (D(4) dopamine receptor) | Ki [10] | Ki [11] | other results
CC(C)(C)c1nc(N2CCN(CCCCNC(=O)c3cc4ccccc4s3)CC2)cc(C(F)(F)F)n1 | > 10000 nM | 4000 nM | 2.4 nM | > 10000 nM | 2700 nM | > 10000 nM | > 50000 nM | 7100 nM | Ratio Ki (Homo sapiens [2]): 1000 to 20000; Ratio Ki [4]: 1000 to 20000; Ratio Ki (Homo sapiens [5]): 1000 to 20000; Ratio Ki (Homo sapiens [6]): 1000 to 20000; Ratio Ki (Homo sapiens [7]): 1000 to 20000; Ratio Ki (Homo sapiens [8]): 1000 to 20000; Ratio Ki (Homo sapiens [9]): 1000 to 20000
COc1ccccc1N1CCN(CCCCNC(=O)c2cc3ccccn3n2)CC1 | – | – | – | – | – | – | 10 nM | – | Activity (Rhesus monkey [12]): 45%; Activity (Rhesus monkey [13]): Dose-dependent effect; Activity (Rhesus monkey [14]): 70 - 75%; Activity (Rhesus monkey [15]): 80%; Activity (Rhesus monkey [16]): 30%; Activity (Rhesus monkey [17]): <25%
CC(C)(C)c1nc(N2CCN(CCCCNC(=O)c3cc4ccccn4n3)CC2)cc(C(F)(F)F)n1 | 5700 nM | 430 nM | 1.2 nM | 7500 nM | 200 nM | 4700 nM | 9800 nM | 2700 nM | Ratio Ki [4]: 8000
O=C(NCCCCN1CCN(c2ccccc2OCCF)CC1)c1cc2ccccn2n1 | 3800 nM | 39 nM | 0.31 nM | 860 nM | 21 nM | 160 nM | 6.5 nM | 520 nM | inhibition [18]: Active; Ratio Ki (Homo sapiens [5]; [30]): 68; Ratio Ki (Homo sapiens [7]; [30]): 130; inhibition [19]: Active; inhibition [20]: Active; inhibition [21]: Active
O=C(NCCCCN1CC[N+]2(CCOc3ccccc32)CC1)c1cc2ccccn2n1 | > 50000 nM | 6300 nM | 200 nM | 5700 nM | 4500 nM | > 10000 nM | 900 nM | > 10000 nM | –
CN(C)C(=O)N[C@H]1CC[C@H](CCN2CCN(c3cccc(Cl)c3Cl)CC2)CC1 [CARIPRAZINE] | 7900 nM | – | – | – | – | – | – | – | –
O=C(NCCCCN1CCN(c2ccccc2OCC[18F])CC1)c1cc2ccccn2n1 | – | – | 0.31 nM | – | – | – | – | – | Drug uptake [22]: Active; Drug uptake [23]: Not Active; Drug uptake (Brain): Active; Drug uptake [24]: Active; Drug uptake [25]: Not Active; Drug uptake [26]: Active; Drug uptake [27]: Not Active; Drug uptake [28]: 0.394 % ID/g; Drug uptake [29]: Active
